Screening data deposited in PubChem BioAssay by The Scripps Research Institute Molecular Screening Center.
ARFGAP1 inhibitor: inhibitors of rat ARFGAP1. Arfgap1-stimulated ARF1 GTP hydrolysis, GDP FP detection. Q62848. AID 651572. 0.26% of 360,000 active. inhibition, % at 16.5 µM;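 active means inhibition above a per-plate limit, mean inhibition of low control wells plus 3 SD, cut at about 25% in these data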;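 further: 0% = DMSO wells with enzyme and 100% = wells lacking Arfgap1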
Target sequence (Q62848 1-136 limits assumed): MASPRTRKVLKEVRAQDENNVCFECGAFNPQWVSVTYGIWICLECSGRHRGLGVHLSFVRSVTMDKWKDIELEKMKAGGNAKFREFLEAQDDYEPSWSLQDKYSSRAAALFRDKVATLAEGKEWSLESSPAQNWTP
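Replicates: Single well per compound | Assay system: Truncated rat Arfgap1 GAP domain | Control set: No-Arfgap1 wells (100%) versus DMSO full-reaction wells (0%) | Times: Enzyme reaction 120 min at 25 °C after 20 min preincubation | Reagent: Human ARF1(Δ1-17)-GTP substrate | Measured by: Tracer-displacement fluorescence polarization with EDTA stop, 620/688 nm | Measure: Percent inhibition of Arfgap1-stimulated GTP hydrolysis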
IDE cell inh: inhibitors of human insulin-degrading enzyme in cells | P14735 | inhibition, % at 5.59 µM | 0.41% of 320,000 active | HEK cells, FAbetaB cleavage, fluorescence polarization;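 active means percent inhibition above the average of all tested compounds plus 3 SD, set per screening campaign, cut at about 16% in these data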;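 further: IDE supplied by intact live HEK cells; FP after avidin binding of uncleaved biotin substrate so inhibition keeps polarization high; 0% = DMSO wells and 100% = 60 µM reference IDE inhibitor Ii1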
IDE act: boosts human insulin-degrading enzyme activity in HEK cells; FAbeta-B cleavage, fluorescence polarization; 0% vehicle, 100% cell-free pure enzyme wells; activation, % at 5.96 µM; 0.073% of 340,000 active; AID 493087;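 active means activation above the mean of all tested compounds plus 3 SD, set per screening campaign, cut at about 17% in these data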
ASAP1 GAP inh: ASAP1 ArfGAP inhibition; 0.19% of 360,000 active; inhibition, % at 16.5 µM; ASAP1-stimulated ARF1 GTP hydrolysis, GDP FP detection; AID 624377; in the data active means inhibition above about 25%;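 further: 0% = vehicle with enzyme and substrate and 100% = no enzyme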
PREPL inh: inhibits the human prolyl oligopeptidase-like enzyme; AID 2751; recombinant PREPL, fluorescence polarization activity-based probe; Q4J6C6; 0.68% of 320,000 active; inhibition, % at 5.96 µM; in the data active means inhibition above about 43%;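 further: 0% = enzyme with DMSO and 100% = wells lacking enzyme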
ARFGAP1 confirm: rat ARFGAP1 inhibition, confirmed | inhibition, % at 16.5 µM | shares compounds with ARFGAP1 inhibitor | 30% of 890 active | ARFGAP1-stimulated ARF1 GTP hydrolysis, GDP tracer FP;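 active means average inhibition over triplicates above the hit cutoff set in the earlier primary screen, cut at about 25% in these data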;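 further: 0% = Arfgap1 plus ARF1-GTP with DMSO and 100% = wells lacking Arfgap1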
Target sequence (Q62848 whole entry, looked up): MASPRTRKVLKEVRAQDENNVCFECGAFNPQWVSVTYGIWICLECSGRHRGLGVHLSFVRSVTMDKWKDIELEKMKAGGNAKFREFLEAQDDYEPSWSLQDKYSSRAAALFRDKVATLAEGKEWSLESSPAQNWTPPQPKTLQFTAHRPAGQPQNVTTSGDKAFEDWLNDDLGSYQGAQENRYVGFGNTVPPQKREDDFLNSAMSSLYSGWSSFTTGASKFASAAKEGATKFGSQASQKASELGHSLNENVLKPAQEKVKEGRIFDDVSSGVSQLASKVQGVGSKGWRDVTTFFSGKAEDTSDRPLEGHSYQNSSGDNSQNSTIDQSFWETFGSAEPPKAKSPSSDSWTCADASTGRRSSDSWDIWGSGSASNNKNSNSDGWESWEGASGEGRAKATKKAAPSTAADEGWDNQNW
An asterisk follows results filed as active; . = no result shown; + = active, no number. The list is not random: actives were taken first. Their share in the collection is about 1.2%.

SMILES | ARFGAP1 inhibitor | IDE cell inh | IDE act | ASAP1 GAP inh | PREPL inh | ARFGAP1 confirm
Cc1ccc(-n2nc3ccc(NC(=O)c4ccco4)cc3n2)cc1 | 30* | 3 | -3 | -6 | -1 | 13
O=[N+]([O-])c1cccc(-n2cc3ccc([N+](=O)[O-])cc3n2)c1 | 40* | 1 | 1 | 18 | 4 | 45*
COC(=O)c1ccc(/C=C(\C#N)c2ccccn2)cc1 | 7 | -3 | -5 | 1 | -4 | .
Nc1cccc(-c2nc3cc(S(=O)(=O)c4ccc5oc(-c6cccc(N)c6)nc5c4)ccc3o2)c1 | 26* | -5 | 8 | 4 | 10 | 21
CC(c1ccccc1)N1C(=O)c2cccnc2C1=O (configuration not stated) | 2 | 1 | -1 | 2 | -1 | .
Cc1ccc(S(=O)(=O)Nc2ccccc2C(O)c2ccccc2)cc1 (configuration not stated) | 26* | 1 | 1 | -7 | 4 | -5
O=C(NC(c1ccc(F)cc1)c1ccc2ccccc2n1)C1CCN(Cc2cccc(C(F)(F)F)c2)CC1 (configuration not stated) | 28* | . | . | -5 | . | 14
Cc1ccc(NC(=O)c2ccc(Cl)c(NC(=O)c3cccs3)c2)cc1 | -5 | -1 | -3 | 9 | -2 | .
CC(C)Cn1c(N)c(S(=O)(=O)c2cccs2)c2nc3ccccc3nc21 | 27* | . | 0 | -10 | . | -3
Cc1ccc(Nc2nc(CSc3nnnn3-c3ccccc3)cs2)cc1 | 29* | 5 | -1 | 1 | 14 | 9
COc1ccc(NC(=O)c2cccc3c(-c4cnn(C)c4)coc23)cc1 | 30* | . | . | 19 | . | 30*
Nc1nnnn1CC(=O)N/N=C/c1cc([N+](=O)[O-])ccc1Cl | 6 | 4 | 5 | 5 | 10 | .
CC(=O)c1cccc(NC(=O)c2cccc3c(-c4cnn(C)c4)coc23)c1 | 28* | . | . | 7 | . | 25*
Oc1ccc(/C=C/c2ccc3cccc(O)c3n2)cc1Br | 28* | 6 | -12 | 14 | 33 | 7
COc1ccc(C2C(C#N)=C(N)SC(N)=C2C#N)cc1OC | 5 | 13 | -15 | -2 | -2 | .
NS(=O)(=O)c1ccc(Nc2ccc3cc(S(=O)(=O)N4CCCCC4)ccc3n2)cc1 | 47* | -1 | -2 | 24 | 10 | 52*
O=C(NNC(=S)Nc1ccccc1)C1CCCCC1 | 3 | 1 | -3 | 7 | 8 | .
CN(CC(=O)Nc1ccc(F)c(F)c1)S(=O)(=O)c1cccc2cccnc12 | -2 | 1 | 1 | 7 | -7 | .
O=C1CCC(C(=O)Nc2cccc(S(=O)(=O)N3CCOCC3)c2)N1 (configuration not stated) | 5 | -1 | -1 | 1 | -1 | .
CN(C)S(=O)(=O)Nc1ccc2c(c1)Cc1ccccc1-2 | 28* | 6 | -3 | -12 | -28 | -6
CCCCC(CC)C(=O)Nc1cc(C(=O)NCCC)ccc1N1CCC2(CC1)CC(c1cccc(Br)c1)=NO2 (configuration not stated) | -8 | 6 | 0 | 0 | 13 | .
COc1ccc(-c2cc3ccccc3oc2=O)cc1NC(=O)c1ccc(Br)o1 | 14 | 9 | -8 | 12 | 5 | .
O=C(COC(=O)c1cccnc1)NC1CCCc2ccccc21 (configuration not stated) | -4 | . | 2 | -1 | . | .
COc1ccc(C(=O)C=CNNC(=O)c2ccc(Cl)cc2)cc1 | 26* | 6 | 4 | -8 | -28 | -1
N#CCN1CCC(c2cc(-c3ccco3)n[nH]2)CC1 | -6 | 4 | . | 3 | 33 | .
SMILES | ARFGAP1 inhibitor | IDE cell inh | IDE act | ASAP1 GAP inh | PREPL inh | ARFGAP1 confirm
COc1cc2c3nnc(-c4ccc(F)cc4)c-3cn(Cc3ccc(C)cc3)c2cc1OC | 39* | -3 | -6 | 16 | -42 | 48*
COc1ccc(OC)c(CN(CC(C)C)S(=O)(=O)c2ccccc2Br)c1 | -1 | . | . | 3 | . | .
CC(NC1=CC(=O)c2cccnc2C1=O)C(O)c1ccccc1 (configuration not stated) | 27* | . | 7 | 17 | . | -9
CC(C)(C)c1[nH]nc2c1C(c1cccnc1)C(C#N)=C(N)O2 (configuration not stated) | -1 | 4 | -5 | -12 | -1 | .
NC1=NC[C@H](Cc2ccccc2)N1CCc1cc(C(F)(F)F)cc(C(F)(F)F)c1 | 25* | -1 | 9 | 6 | 12 | 2
O=C1c2ccccc2C(Nc2ccc3c(c2)OCCO3)N1c1ccc(Cl)cn1 (configuration not stated) | 25* | 6 | 1 | 2 | -3 | 2
Cc1ccccc1/C=N/Nc1nc2ccccc2[nH]1 | -1 | -3 | 6 | -5 | 41 | .
O=C(CN1C(=O)NC2(CCc3ccccc32)C1=O)Nc1ccccc1C(F)(F)F (configuration not stated) | -6 | -1 | 2 | 15 | 13 | .
COc1cc(C#Cc2c(-c3cncn3C)n(C)c3ccc(-c4ccc(OC)c(OC)c4)cc23)cc(OC)c1 | 8 | 5 | 8 | 5 | 35 | .
Cc1[nH][nH]c(=O)c1C(c1c(C)[nH][nH]c1=O)c1cn(C)c2ccccc12 | 25* | . | -3 | 1 | . | 1
CSCCC(c1nc2ccccc2[nH]1)n1c(/C=C/c2ccc(Cl)cc2)nc2ccccc21 (configuration not stated) | 6 | . | . | 14 | . | .
CCOc1cccc(C(=O)Nc2cccc(-c3nnc(-c4ccccc4)o3)c2)c1 | -2 | 0 | -10 | -2 | -5 | .
C#CCOCCOCCOCCNc1nc(N2CCN(C(=O)[C@H](CCC(=O)O)n3cc(C(N)CO)nn3)CC2)nc(N2CCN(C(=O)[C@H](Cc3cc4ccccc4[nH]3)n3cc(C(N)[C@H](C)CC)nn3)CC2)n1 (some centres not stated) | . | -1 | 3 | . | 18 | .
OC(CNCc1ccccc1)Cn1ccc2ccccc21 (configuration not stated) | 3 | 3 | 6 | -1 | 8 | .
O=c1c2ccccc2nc(/C=C/c2ccccc2)n1CCc1ccccc1 | 52* | 6 | -1 | -6 | -7 | 4
COc1cccc(C(=O)NNC2OC(CO)C(O)C2O)c1 (configuration not stated) | 42* | -1 | 5 | -8 | -9 | 8
CC(C)C(NC(=O)CCNC(=O)c1ccc([N+](=O)[O-])cc1)c1nc2ccccc2[nH]1 (configuration not stated) | -7 | -2 | -2 | -1 | 1 | .
CCN(CC(=O)Nc1c(F)cccc1F)C(=O)c1cccc(S(=O)(=O)N2CCCCCC2)c1 | -7 | -3 | 4 | -5 | -1 | .
O=C(COc1ccc(Cl)cc1)Nc1ccc2c(c1)CCC2 | 30* | 4 | 5 | -7 | 7 | 8
COc1cc(C(=O)OC(C)CN2C(C)CCCC2C)cc(OC)c1OC (configuration not stated) | 32* | -10 | 3 | 2 | 3 | -6
COc1cc(OC)cc(C(=O)NCC2CCN(C(=O)C(=O)c3cc4ccccc4o3)CC2)c1 | 6 | . | . | 4 | . | .
